# Assay results as given in ChEMBL document CHEMBL1156669, “Aldehyde dehydrogenase inhibitors: alpha,beta-acetylenic N-substituted aminothiolesters are reversible growth inhibitors of normal epithelial but irreversible apoptogens for cancer epithelial cells from human prostate in culture” (Eur J Med Chem, 2008).
# Calls of active or inactive are those of the source. The calls are words filed in the database; no cut-off is given here.
# Tests used:
# [1] = test system: DU-145; experiment: Growth inhibition of human DU145 cells administered after 3 days; assay type: functional, cell-based; details: DU-145, 72 h
# How it was run: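 DU145 in RPMI 1640 with 10% FCS; 1 × 10⁵ cells per well in 24-well plates, compound added 4 h after seeding. After 3 days the adherent sheet was washed twice with PBS and harvested in 0.14 M NaOH, and protein content measured. IC50 is the mean of three experiments.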
# [2] = Growth inhibition of rat JM2 cells; assay type: functional, cell-based
# [3] = test system: RH7777; experiment: Growth inhibition of RH7777 cells; assay type: functional, cell-based; details: Rattus norvegicus
# [4] = test system: MRC5; experiment: Growth inhibition of human MRC5 cells; assay type: cell-based
# [5] = Growth inhibition of HPEN cells administered after 3 days; assay type: cell-based; details: Homo sapiens, 72 h
# How it was run: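 HPENC in PrEGM with supplement and 10% FCS; 1 × 10⁵ cells per well in 24-well plates, compound added 4 h after seeding once adhered. After 3 days, growth read as protein content. IC50 is the mean of three experiments.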
# [6] = Growth inhibition of human androgen-sensitive MOP cells after 3 days; assay type: functional; details: 72 h
# How it was run: (§1)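 MOP (androgen-sensitive, LNCaP grown long-term in steroid-deprived medium) and ME (from regrown MOP xenografts under androgen) in RPMI 1640 with 5% charcoal-treated FCS. Seeded 1 × 10⁵ cells per well in 24-well plates, compound added at 4 h, cell count by Coulter counter after 3 days. IC50 is the mean of three experiments.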
# [7] = Growth inhibition of human androgen-resistant ME cells after 3 days; assay type: functional; details: 72 h; how it was run: as §1
# [8] = test system: DU-145; experiment: Growth inhibition of human DU145 cells at 2 uM after 3 days; assay type: functional; details: DU-145, 72 h
# How it was run: (§2)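 Cells seeded at 1 × 10⁵ per well in 24-well plates; compound added 4 h post-seeding and left for 3 days. Growth inhibition measured as protein content relative to control. HPENC values are means of three experiments in duplicate; DU145 values are means of five experiments in duplicate.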
# [9] = test system: DU-145; experiment: Growth inhibition of human DU145 cells at 5 uM after 3 days; assay type: functional; details: DU-145, 72 h; how it was run: as §2
# [10] = test system: DU-145; experiment: Growth inhibition of human DU145 cells at 10 uM after 3 days; assay type: functional; details: DU-145, 72 h; how it was run: as §2
# [11] = Growth inhibition of HPEN cells at 2 uM after 3 days; assay type: cell-based; details: human; how it was run: as §2
# [12] = Growth inhibition of HPEN cells at 5 uM after 3 days; assay type: cell-based; details: human; how it was run: as §2
# [13] = Growth inhibition of HPEN cells at 10 uM after 3 days; assay type: cell-based; details: human; how it was run: as §2
# [14] = test system: DU-145; experiment: Reversal of growth inhibition in human DU145 cells assessed as increase in cell number at 10 uM after 8 days; assay type: functional
# How it was run: (§3)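 Cells seeded in six wells and treated from 4 h after seeding. Two wells were left in the original drug-containing medium for a further 5 days. Growth measured on day 8 as protein content of adherent cells and expressed as the day 8/day 3 ratio. EtOH vehicle controls were handled identically. Two experiments in duplicate.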
# [15] = test system: DU-145; experiment: Reversal of growth inhibition in human DU145 cells assessed as increase in cell number at 10 uM on day 3 replaced with fresh medium without drug and measured after 8 days; assay type: functional
# How it was run: (§4)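 Cells were treated for 3 days. The medium was then aspirated, the sheet washed with PBS and fresh drug-free medium added, followed by 5 more days of culture. Growth measured on day 8 as adherent-cell protein and expressed relative to the day-3 protein content of parallel wells. Two experiments in duplicate.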
# [16] = Reversal of growth inhibition in HPEN cells assessed as increase in cell number at 10 uM after 8 days; assay type: cell-based; details: human, 192 h; how it was run: as §3
# [17] = Reversal of growth inhibition in HPEN cells assessed as increase in cell number at 10 uM on day 3 replaced with fresh medium without drug and measured after 8 days; assay type: cell-based; details: human, 192 h; how it was run: as §4
# [18] = test system: DU-145; experiment: Increase in superoxide anion level in human DU145 cells at 10 uM after 3 days by flow cytometry; assay type: functional, cell-based
# [19] = biological target: T1, Aldehyde dehydrogenase 1A1 (Homo sapiens) (UniProt P00352); experiment: Inhibition of ALDH1 in human DU145 cells at 2.5 uM after 3 days; assay type: cell-based; details: DU-145
# T1 sequence (whole entry): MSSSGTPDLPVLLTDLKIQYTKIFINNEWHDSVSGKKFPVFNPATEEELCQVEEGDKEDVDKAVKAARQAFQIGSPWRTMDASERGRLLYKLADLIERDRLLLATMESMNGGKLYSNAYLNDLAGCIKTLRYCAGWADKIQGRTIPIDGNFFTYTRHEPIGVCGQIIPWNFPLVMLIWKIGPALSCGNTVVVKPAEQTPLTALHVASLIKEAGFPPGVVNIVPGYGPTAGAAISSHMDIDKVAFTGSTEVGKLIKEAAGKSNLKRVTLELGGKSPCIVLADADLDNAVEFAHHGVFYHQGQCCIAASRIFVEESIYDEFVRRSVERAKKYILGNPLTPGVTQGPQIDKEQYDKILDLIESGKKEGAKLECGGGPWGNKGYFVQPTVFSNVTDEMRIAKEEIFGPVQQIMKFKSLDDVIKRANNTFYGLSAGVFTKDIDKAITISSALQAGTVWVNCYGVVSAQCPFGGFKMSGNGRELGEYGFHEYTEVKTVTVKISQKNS
# How it was run: (§5)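 DU145 treated for 3 days, trypsinised, washed in PBS and lysed in 60 mM sodium phosphate pH 7 with 1% Triton X-100 and 1 mM EDTA, 30 min at 4 °C; lysate spun at 48,000g for 30 min. ALDH1: supernatant in phosphate pH 8.5, 1 mM EDTA, 100 mM KCl, 2.35 mM NAD, propanal substrate. ALDH3: 5 mM benzaldehyde, 2.5 mM NADP, 1 mM pyrazole. Two experiments in duplicate.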
# [20] = biological target: T1, Aldehyde dehydrogenase 1A1 (Homo sapiens); experiment: Inhibition of ALDH1 in human DU145 cells at 5 uM after 3 days; assay type: cell-based; details: DU-145; how it was run: as §5
# [21] = biological target: T1, Aldehyde dehydrogenase 1A1 (Homo sapiens); experiment: Inhibition of ALDH1 in human DU145 cells at 7.5 uM after 3 days; assay type: cell-based; details: DU-145; how it was run: as §5
# [22] = biological target: T2, Aldehyde dehydrogenase, dimeric NADP-preferring (Homo sapiens) (UniProt P30838); experiment: Inhibition of ALDH3 in human DU145 cells at 2.5 uM after 3 days; assay type: cell-based; details: DU-145; how it was run: as §5
# T2 sequence (whole entry): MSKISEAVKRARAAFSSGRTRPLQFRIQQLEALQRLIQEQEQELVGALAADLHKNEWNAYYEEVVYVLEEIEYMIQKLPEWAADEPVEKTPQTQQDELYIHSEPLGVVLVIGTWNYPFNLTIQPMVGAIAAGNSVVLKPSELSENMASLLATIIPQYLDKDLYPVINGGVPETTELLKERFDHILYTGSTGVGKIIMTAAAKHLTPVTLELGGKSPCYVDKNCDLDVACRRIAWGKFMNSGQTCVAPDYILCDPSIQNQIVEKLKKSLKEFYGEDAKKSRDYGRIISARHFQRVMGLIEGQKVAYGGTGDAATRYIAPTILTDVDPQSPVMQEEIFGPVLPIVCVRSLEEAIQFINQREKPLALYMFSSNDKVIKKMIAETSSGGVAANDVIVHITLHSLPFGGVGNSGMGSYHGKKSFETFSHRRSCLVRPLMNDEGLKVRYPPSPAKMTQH
# [23] = biological target: T2, Aldehyde dehydrogenase, dimeric NADP-preferring (Homo sapiens); experiment: Inhibition of ALDH3 in human DU145 cells at 5 uM after 3 days; assay type: cell-based; details: DU-145; how it was run: as §5
# [24] = biological target: T2, Aldehyde dehydrogenase, dimeric NADP-preferring (Homo sapiens); experiment: Inhibition of ALDH3 in human DU145 cells at 7.5 uM after 3 days; assay type: cell-based; details: DU-145; how it was run: as §5
# [25] = test system: DU-145; experiment: Decrease in redox potential in human DU145 cells at 10 uM after 3 days by flow cytometry; assay type: functional, cell-based
# [26] = test system: DU-145; experiment: Induction of apoptosis in human DU145 cells assessed as apoptotic cells in flow cytometry region H1 at 10 uM after 3 days by flow cytometry
# [27] = test system: DU-145; experiment: Induction of apoptosis in human DU145 cells assessed as apoptotic cells in flow cytometry region H3 at 10 uM after 3 days by flow cytometry
# [28] = test system: BaF3; experiment: Induction of apoptosis in mouse BAF3 cells overexpressing bcl2; assay type: functional, cell-based
# [29] = biological target: T3, Aldehyde dehydrogenase 1, mitochondrial (Saccharomyces cerevisiae) (UniProt P22281); experiment: Inhibition of yeast ALDH1 at 600 uM
# T3 sequence (whole entry): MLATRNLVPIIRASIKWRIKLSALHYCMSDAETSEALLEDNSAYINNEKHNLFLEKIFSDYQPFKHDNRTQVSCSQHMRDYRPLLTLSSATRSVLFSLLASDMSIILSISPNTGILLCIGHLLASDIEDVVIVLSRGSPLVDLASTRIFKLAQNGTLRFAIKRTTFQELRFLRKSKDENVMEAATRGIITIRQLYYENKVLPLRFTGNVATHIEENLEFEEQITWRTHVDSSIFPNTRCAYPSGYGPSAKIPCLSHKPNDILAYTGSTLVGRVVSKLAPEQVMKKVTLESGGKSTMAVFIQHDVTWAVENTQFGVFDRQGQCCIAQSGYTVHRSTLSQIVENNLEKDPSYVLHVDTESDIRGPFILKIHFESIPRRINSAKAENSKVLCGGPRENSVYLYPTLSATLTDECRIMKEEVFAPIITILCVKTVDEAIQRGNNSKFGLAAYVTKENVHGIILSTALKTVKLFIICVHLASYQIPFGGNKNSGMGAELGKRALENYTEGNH
# [30] = test system: DU-145; experiment: Reversal of growth inhibition in human DU145 cells assessed as increase in cell number at 15 uM after 8 days; assay type: functional; how it was run: as §3
# [31] = test system: DU-145; experiment: Reversal of growth inhibition in human DU145 cells assessed as increase in cell number at 15 uM on day 3 replaced with fresh medium without drug and measured after 8 days; assay type: functional; how it was run: as §4
# [32] = Reversal of growth inhibition in HPEN cells assessed as increase in cell number at 15 uM after 8 days; assay type: cell-based; details: human, 192 h; how it was run: as §3
# [33] = Reversal of growth inhibition in HPEN cells assessed as increase in cell number at 15 uM on day 3 replaced with fresh medium without drug and measured after 8 days; assay type: cell-based; details: human, 192 h; how it was run: as §4
# [34] = test system: DU-145; experiment: Growth inhibition of human DU145 cells at 15 uM after 3 days; assay type: functional; details: DU-145, 72 h
# How it was run: (§6)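 Vehicle controls received 0.5% EtOH. Cells seeded at 1 × 10⁵ per well, compound added at 4 h. Growth inhibition measured by protein content at day 3; two experiments, each in duplicate.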
# [35] = Growth inhibition of HPEN cells at 15 uM after 3 days; assay type: cell-based; details: human; how it was run: as §6
compound,measurement,setting,value
CSC(=O)C#CC(C)(C)N1CCSCC1,IC50,[1],54 µM
CSC(=O)C#CC(C)(C)N(C)C,IC50,[2],10 µM
same,IC50,[3],10 µM
same,IC50,[4],8 µM
same,IC50,[1],7.2 µM
same,IC50,[5],9.7 µM
same,IC50,[6],3 µM
same,IC50,[7],3 µM
same,inhibition at 2 µM,[8],6%
same,inhibition at 5 µM,[9],34%
same,inhibition at 10 µM,[10],78%
same,"inhibition at 72 h, 2 µM",[11],6%
same,"inhibition at 72 h, 5 µM",[12],23%
same,"inhibition at 72 h, 10 µM",[13],60%
same,Activity,[14],2.5
same,Activity,[15],2.7
same,Activity,[16],0.9
same,Activity,[17],2.8
same,Activity,[18],Active
same,inhibition,[19],15%
same,inhibition,[20],40%
same,inhibition,[21],78%
same,inhibition,[22],40%
same,inhibition,[23],62%
same,inhibition,[24],100%
same,Activity,[25],Active
same,Activity,[26],Active
same,Activity,[27],Active
CN(C)C(=S)C#CC(C)(C)N1CCOCC1,IC50,[1],100 µM
CCCN(CCC)C(C)(C)C#CC(=O)SC,IC50,[1],12.6 µM
CSC(=O)C#CC(C)(C)N(C)CCc1ccccc1,IC50,[1],6 µM
CSC(=O)C#CC(C)(C)N(C)Cc1ccccc1,IC50,[1],1.4 µM
same,IC50,[5],1.9 µM
CSC(=O)C#CC(C)(C)N1CCOCC1,IC50,[28],12 µM
same,inhibition,[29],15%
same,IC50,[4],29 µM
same,IC50,[1],9.3 µM
same,IC50,[5],> 10 µM
same,IC50,[6],10 µM
same,IC50,[7],10 µM
same,inhibition at 2 µM,[8],0%
same,inhibition at 5 µM,[9],8%
same,inhibition at 10 µM,[10],70%
same,"inhibition at 72 h, 2 µM",[11],3%
same,"inhibition at 72 h, 5 µM",[12],6%
same,"inhibition at 72 h, 10 µM",[13],11%
same,Activity,[14],3
same,Activity,[30],1.9
same,Activity,[15],2.6
same,Activity,[31],1.6
same,Activity,[16],0.4
same,Activity,[32],1.4
same,Activity,[17],1.6
same,Activity,[33],2.6
same,inhibition,[19],3%
same,inhibition,[20],20%
same,inhibition,[21],32%
same,inhibition,[22],40%
same,inhibition,[23],60%
same,inhibition,[24],78%
same,inhibition at 15 µM,[34],88%
same,"inhibition at 72 h, 15 µM",[35],37%
CSC(=O)C#CC(C)(C)N1CCCC1,IC50,[1],6.7 µM
